From ChEMBL document CHEMBL3580577, “Fragment-based exploration of binding site flexibility in Mycobacterium tuberculosis BioA” (J Med Chem, 2015)

Columns and labels:
[1] = tested on: Mycobacterium tuberculosis; assay: Inhibition of Mycobacterium tuberculosis N-terminal His-tagged BioA assessed as temperature of denaturation shift by […]
Method in brief: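 Differential scanning fluorimetry with 0.05 mg/mL holo BioA in 25 mM HEPES pH 7.5, 50 mM NaCl, 5× SYPRO Orange, and 5 mM fragment from 200 mM DMSO stock. Heated 55–100 °C in 0.5 °C steps with 60 s dwell. Tm taken at the first-derivative peak; the shift is against the mean of DMSO-only controls on the same plate. Four replicates, mean with standard error.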

[2] = tested on: Mycobacterium tuberculosis; assay: Antimycobacterial activity against Mycobacterium tuberculosis H37Rv assessed as growth inhibition after 9 days by Whole cell growth assay in presence of 1000 nM biotin; format: functional, organism-based; conditions: 216 h
Method in brief: (§1)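 Virulent H37Rv wild type pregrown in Sauton's medium with 1000 nM biotin to OD580 1.0–1.2, washed twice in biotin-free Sauton's medium, and seeded at OD580 0.03 in biotin-free medium or with 1000 nM biotin added. Compounds were tested at 2-fold dilutions, 1000 to 3.9 µM final, against no-compound controls. OD read after nine days at 37 °C, in triplicate; MIC calculated.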

[3] = Inhibition of Mycobacterium tuberculosis N-terminal His-tagged BioA assessed as dissociation constant by isothermal titration calorimetry
Method in brief: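 Isothermal titration calorimetry at 25 °C in 25 mM HEPES pH 7.5, 50 mM NaCl, with 100 µM PLP-saturated His-tagged BioA (E. coli-expressed) in the cell. Ligand at 1.0, 1.5 or 2.0 mM, DMSO matched, given as 2 µL injections 150 s apart with stirring at 750 rpm. First injection discarded; heats of dilution corrected. KD = 1/KA from curve fit, averaged over three replicates.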

[4] = tested on: Mycobacterium tuberculosis; assay: Antimycobacterial activity against Mycobacterium tuberculosis BioA-UE strain assessed as growth inhibition after 9 days by Whole cell growth assay in presence of 1000 nM biotin; format: functional, organism-based; conditions: 216 h
Method in brief: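 Mtb BioA-underexpressing strain pregrown in Sauton's medium with 1000 nM biotin to OD580 1.0–1.2, washed twice in biotin-free Sauton's medium, and seeded at OD580 0.03 in medium with 1000 nM biotin plus 200 ng/mL anhydrotetracycline. Compounds were tested at 2-fold serial dilutions, 1000 to 3.9 µM final, against no-compound controls. OD read after nine days at 37 °C, in triplicate; MIC calculated from growth.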

[5] = tested on: Mycobacterium tuberculosis; assay: Antimycobacterial activity against Mycobacterium tuberculosis H37Rv assessed as growth inhibition after 9 days by Whole cell growth assay; format: functional, organism-based; conditions: 216 h; method in brief: as §1
[6] = Inhibition of Mycobacterium tuberculosis H37Rv N-terminal His-tagged BioA using KAPA substrate by in vitro biochemical assay

| SMILES | ΔTm [1] [°C] | IC50 [2] [µM] | Kd [3] [µM] | IC50 [4] [µM] | IC50 [5] [µM] | IC50 [6] [µM] |
| --- | --- | --- | --- | --- | --- | --- |
| NC(=O)c1ccc(-c2ccccn2)s1 | 6.3 | > 1000 | 6.9 | 39.2 | 249 | – |
| CC(=O)Nc1ccc2c(c1)C=CC2=O | 3.6 | > 1000 | 21.7 | > 1000 | > 1000 | – |
| NC(=O)c1ccc(-n2ccnc2)cc1 | 4.1 | > 1000 | 15 | > 1000 | > 1000 | – |
| NCc1ccc(Cn2cc(Cl)cn2)cc1 | -11.9 | – | 6.8 | – | – | – |
| CNCc1ccc(Cn2cccn2)cc1 | 5.3 | > 1000 | 11.7 | > 1000 | > 1000 | – |
| NCc1nc2ccccc2s1 | -6.5 | 304 | 30.3 | 368 | 250 | – |
| O=c1cc(-c2ccccc2F)[nH]c2cc3c(cc12)OCO3 | – | – | – | – | – | 0.44 |
| O=C(c1ccccc1)C1CCNCC1 | 3.6 | 357 | 41.8 | 260 | 340 | – |
